Source: PubChem BioAssay (several laboratories)
Compounds with a hit are over-represented: about 1.9% of the library has one in this group of screens.
PP1 counter – counter-screen for PP5 inhibitors: inhibitors of human PP1-alpha | P62136 | 320,000 tested, 0.9% active | purified PP1alpha, OMFP fluorescence | inhibition, % at 6.7 µM;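 active = inhibition above the mean inhibition of all tested compounds plus 3 SD, computed separately for each screening campaign, cut at about 15% in these data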
Target sequence (P62136 whole entry, looked up): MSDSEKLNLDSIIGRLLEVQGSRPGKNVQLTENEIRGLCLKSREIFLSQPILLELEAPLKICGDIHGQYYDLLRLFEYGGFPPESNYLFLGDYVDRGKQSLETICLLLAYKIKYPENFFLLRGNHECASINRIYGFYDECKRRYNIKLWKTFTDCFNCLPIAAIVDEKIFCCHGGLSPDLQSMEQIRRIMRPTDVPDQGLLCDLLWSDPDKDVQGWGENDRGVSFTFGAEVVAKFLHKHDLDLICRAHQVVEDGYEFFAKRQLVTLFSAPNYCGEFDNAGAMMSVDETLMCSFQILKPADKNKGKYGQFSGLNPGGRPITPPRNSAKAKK
STEP inh – inhibitors of human striatal-enriched phosphatase STEP; P54829; recombinant STEP, OMFP fluorogenic substrate, fluorescence; inhibition, % at 20 µM; 360,000 tested, 0.25% active;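 active = inhibition at 20 µM, scaled per plate between control wells, above about 37%, limit read from the data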;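 also: 0% = DMSO with enzyme and substrate and 100% = substrate only without enzyme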
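System: STEP (striatal-enriched tyrosine phosphatase) enzyme, cell-free; medium: Bis-Tris pH 6.0 buffer with DTT, detergent; dosing: 20 µM, 1% DMSO; times: reaction 20 min, ambient temperature; detection: fluorescence, 480/540 nm; read-out basis: normalized % inhibition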
LMPTP block – blocks human LMPTP phosphatase. P24666. recombinant LMPTP-A, OMFP fluorogenic substrate, fluorescence intensity. inhibition, % at 20 µM. 360,000 tested, 0.22% active;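 active = compounds that cut the enzyme signal by at least half of the control window in the single-dose screen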;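 also: plate controls were DMSO wells with enzyme plus substrate for no effect and substrate without enzyme for full effect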
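material = LMPTP-A | quantity = 0.625 nM enzyme | reagent = OMFP substrate, 400 µM final | buffer or medium = Bis-Tris pH 6.0, DTT, detergent | detection = endpoint fluorescence intensity from OMFP dephosphorylation | dosing = single 20 µM dose | read-out basis = % inhibition relative to no-enzyme and uninhibited control wells | control set = no-enzyme and uninhibited controls | timing = 50 min at room temperature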
PP5 primary – inhibitors of human protein phosphatase 5 (PP5); purified PP5c, OMFP substrate fluorescence; inhibition, % at 6.7 µM; 320,000 tested, 0.18% active; AID 1987;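 active = inhibition above the campaign's mean inhibition across all tested compounds plus 3 SD, cut at about 9.5% in these data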;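 also: 0% = DMSO only and 100% = 100 µM cantharidin control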
Scp1 inh – blocks human Scp-1 phosphatase activity; Q9GZU7; Recombinant Scp1, phosphopeptide, malachite green phosphate absorbance; inhibition, % at 20 µM; 340,000 tested, 0.88% active;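 active = inhibition above about 50% at 20 µM, limit read from the data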;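 also: plate controls were DMSO wells with enzyme for no effect and wells lacking enzyme for full effect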
Target sequence (Q9GZU7 76-261 limits assumed): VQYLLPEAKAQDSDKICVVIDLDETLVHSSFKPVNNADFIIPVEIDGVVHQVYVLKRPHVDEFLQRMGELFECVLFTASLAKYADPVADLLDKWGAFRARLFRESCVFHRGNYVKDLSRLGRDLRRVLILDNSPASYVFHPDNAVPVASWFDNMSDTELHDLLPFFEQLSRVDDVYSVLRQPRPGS
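Incubation: 45 min enzyme reaction at room temperature / System: truncated SCP-1 phosphatase (76-261aa) / Reagent: Phospho 17-mer peptide substrate / Buffer or medium: Acidic Tris acetate buffer with magnesium and detergent / Signal: absorbance at 630 nm / Doses: one concentration, 20 µM, with 1.0% DMSO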
PP1 inh confirm – confirmation of human PP1 phosphatase inhibitors; shares compounds with PP1 counter; purified PP1alpha, OMFP substrate fluorescence; inhibition, % at 6.7 µM; 1,900 tested, 52% active; AID 2358;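 active = mean PP1 inhibition above a set limit taken from the earlier primary screen, cut at about 15% in these data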
PP5 counter – counter-screen for PP1 inhibitors: human PP5 phosphatase inhibition; shares compounds with PP1 counter; purified PP5c, OMFP fluorescence; inhibition, % at 6.7 µM; 1,900 tested, 4% active;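 active = mean PP5 inhibition over triplicate wells above about 9.5% taken from the earlier PP1 screen, limit read from the data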
Scp1 confirm – confirmation of human Scp-1 phosphatase inhibitors; 2,500 tested, 61% active; recombinant SCP-1 catalytic domain, phosphate release, malachite green absorbance; inhibition, % at 20 µM; shares compounds with Scp1 inh;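 also: plate controls were DMSO with enzyme for no effect and buffer wells lacking enzyme for full effect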
MG interference – interferes with malachite green readout, flagging false Scp-1 hits | shares compounds with Scp1 inh | Colorimetric interference counterscreen, malachite green absorbance 630 nm | apparent inhibition (interference), % at 20 µM | 2,500 tested, under 10 active | AID 540313;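 also: compounds added after enzyme reaction finished so only phosphate colour detection is probed; plate controls were DMSO wells with completed Scp-1 reaction for no effect and substrate wells lacking enzyme for full effect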
Scp1 DSF – binds human Scp-1, shifting its melting temperature | shares compounds with Scp1 inh | Recombinant SCP1, Sypro Orange thermal shift Tm | thermal shift relative to vanadate control, % at 40 µM | 1,500 tested, 25% active | AID 540329;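 active = substances whose mean melting-temperature shift, as a percentage of the reference inhibitor's shift, reaches about 5.3%, limit read from the data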;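 also: 0% = Tm of DMSO wells and 100% = Tm with sodium orthovanadate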
STEP conf – confirmation of human STEP phosphatase inhibitors; AID 623866; inhibition, % at 20 µM; 520 tested, 32% active; recombinant STEP, OMFP fluorogenic substrate, fluorescence; shares compounds with STEP inh; call rule not given here;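 also: 0% = enzyme with substrate plus DMSO and 100% = substrate without enzyme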
Numbers without * were called inactive; x = no result shown.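 The calls were made as follows, unless noted: active = inhibition of at least 30% at 20 µM; inactive = the rest.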

SMILES	PP1 counter	STEP inh	LMPTP block	PP5 primary	Scp1 inh	Scp1 confirm	MG interference	Scp1 DSF	others
O=C(NNC(=O)c1cccnc1SCc1cccc([N+](=O)[O-])c1)c1ccc(F)cc1	-1	-2	0	4	-5	x	x	x
O=C(O)c1cccc(NC(=O)c2cn(-c3ccccc3)nc2-c2cc3ccccc3o2)c1	16*	7	56*	4	58*	80*	-13	4
CC(C)OC(=O)C1C2C=CC3(CN(Cc4cccs4)C(=O)C13)O2 (stereo not drawn)	-2	-1	-1	1	68*	-12	-10	x
Cc1ccc(Sc2cc(C)nc(-c3ccccn3)n2)cc1	10	4	2	-1	2	x	x	x
COc1ccc(NC(=O)Nc2ccc3c(c2)C(=O)N([C@H](C)CO)C[C@H](C)[C@@H](CN(C)S(=O)(=O)c2cccs2)O3)cc1	x	-2	0	x	-2	x	x	x
Cc1ccc(-n2nc(-c3ccco3)cc2C(=O)O)cc1	20*	24	9	-2	66*	58*	-16	7.0*	PP1 inh confirm=17*;PP5 counter=-10
COc1nc(=O)n(C2CCCO2)cc1C (stereo not drawn)	x	-2	0	x	85*	-11	-7	x
O=C(c1ccc(Oc2ccc([N+](=O)[O-])cc2)cc1)N1CCCCCC1	1	7	-2	0	-5	x	x	x
CCCCN(C)S(=O)(=O)c1ccc(C(=O)Nc2nnc(C3=COCCO3)o2)cc1	14	3	0	1	-3	x	x	x
C=CCn1c(COc2ccccc2F)nnc1SCC(=O)NC(=O)NCc1ccco1	2	-1	6	2	91*	65*	2	-7
CC(C)C[C@H](NC(=O)c1nc[nH]c1C(=O)N[C@@H](CCCCN)C(=O)OC(C)(C)C)C(=O)OC(C)(C)C	x	-1	-3	x	4	x	x	x
O=C(Nc1nnc(-c2ccc(Cl)cc2)o1)c1nc2ccccc2s1	22*	72*	15	1	-10	x	x	x	PP1 inh confirm=26*;PP5 counter=-4;STEP conf=5
Cc1ccc(CNC(=S)Nc2cc(C)ccc2OC(F)F)cc1	0	3	0	1	-8	x	x	x
CCn1c(=O)cc(OCC(=O)NCc2ccco2)c2ccccc21	-2	2	-2	1	57*	30	-5	x
Cc1c(CCC(=O)O)c(=O)oc2c(C)c(OCc3cc4c(cc3Cl)OCO4)ccc12	20*	94*	77*	-2	59*	39*	-21	-36	PP1 inh confirm=6;PP5 counter=-2;STEP conf=51*
O=C(O)c1ccccc1NS(=O)(=O)c1ccc(N/N=C/c2ccc(O)c(O)c2)c([N+](=O)[O-])c1	x	3	6	x	18	x	x	x
COc1ccc(/C=C/C(=O)NC(=S)Nc2cc([N+](=O)[O-])ccc2O)cc1OC	43*	62*	56*	2	80*	54*	-10	5.7*	PP1 inh confirm=39*;PP5 counter=-2
CCc1ccc(N=C2NC(=O)/C(=C/c3ccc(OCC(=O)O)cc3)S2)cc1	39*	41*	1	2	74*	42*	-13	-5	PP1 inh confirm=3;PP5 counter=-1;STEP conf=71*
CS(=O)(=O)c1ccccc1-c1nnc(NC(=O)COc2ccc(Cl)cc2)o1	0	1	0	0	-5	x	x	x
O=C1c2cccc3cccc(c23)C(=O)N1c1ccc2ncccc2c1	23*	100*	37	-3	101*	74*	-19	2	PP1 inh confirm=6;PP5 counter=-2;STEP conf=9
Cc1cc(C(=O)O)ccc1-c1ccc(/C=C2\NC(=O)N(Cc3ccc(F)cc3)C2=O)o1	-2	9	9	1	73*	65*	-6	9.4*
